The conditions of data set [1]: BPD patients 3 days after dosing of (R,S)-Ket; ref Zhao et al., 2012; cited from earlier work.
Data set [2] has as its system expressed human P450s (1A2, 2A6, 2B6, 2C8, 2C9, 2C19, 2D6, 2E1, 3A4, and 3A5). Put plainly: Incubation with panel of 10 expressed CYPs. It counts as in vitro ADME. The following applies: for disappearance of substrate, other isoforms (no appreciable effect, cutoff): expressed isoforms other than CYP2A6, CYP2B6, CYP2C19. Summed up: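 Qualitative isoform screen. Baculovirus-insect cell-expressed human CYP1A2, 2A6, 2B6, 2C8, 2C9, 2C19, 2D6, 2E1, 3A4 or 3A5 with oxidoreductase (13–26 pmol) was incubated at 37°C with 10 μM (R)- or (S)-ketamine, or (R,S)-, (R)- or (S)-norketamine. The NADPH-generating system contained NADP, glucose 6-phosphate, MgCl2 and glucose-6-phosphate dehydrogenase. Ketamine incubations ran 15 min. Products measured by LC/MS/MS.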

Data set [3] addresses T1, expressed CYP2A6 (Homo sapiens, UniProt P11509).
T1 sequence (P11509 1-494): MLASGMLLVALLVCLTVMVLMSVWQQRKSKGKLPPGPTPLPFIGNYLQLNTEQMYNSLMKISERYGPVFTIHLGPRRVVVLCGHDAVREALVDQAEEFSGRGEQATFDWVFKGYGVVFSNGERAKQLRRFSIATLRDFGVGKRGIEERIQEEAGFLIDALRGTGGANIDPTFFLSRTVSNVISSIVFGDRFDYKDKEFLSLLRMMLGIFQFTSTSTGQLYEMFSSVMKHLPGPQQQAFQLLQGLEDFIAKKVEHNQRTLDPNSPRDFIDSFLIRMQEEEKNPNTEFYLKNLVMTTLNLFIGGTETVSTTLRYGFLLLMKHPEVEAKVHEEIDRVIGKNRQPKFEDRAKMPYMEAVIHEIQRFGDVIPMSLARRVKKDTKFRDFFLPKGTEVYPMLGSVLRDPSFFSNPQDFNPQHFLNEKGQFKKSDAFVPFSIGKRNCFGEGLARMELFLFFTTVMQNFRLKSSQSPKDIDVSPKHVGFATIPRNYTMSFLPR
Put plainly: Incubation with expressed CYP2A6. Type of data set: in vitro ADME. The following applies: for Vmax: expressed CYP2A6 13 pmol, 37°C, 15 min; for depletion of substrate from the incubation mixture: expressed CYP2A6, data not shown.

Data set [4] relates to human liver microsomes (HLMs). Briefly: Identification of Ket and norKet metabolites in HLM incubates. The following applies: HLMs 0.5 mg/ml; for metabolite found in HLM incubates of (R,S)-Ket: (R,S)-Ket 10 μM, Fig. 2A; for metabolite found in HLM incubates of (R,S)-norKet: (R,S)-norKet 10 μM, Fig. 2. It counts as in vitro ADME.
In data set [5] the target is T2, expressed CYP2B6 (Homo sapiens, UniProt P20813).
T2 sequence (P20813 1-491): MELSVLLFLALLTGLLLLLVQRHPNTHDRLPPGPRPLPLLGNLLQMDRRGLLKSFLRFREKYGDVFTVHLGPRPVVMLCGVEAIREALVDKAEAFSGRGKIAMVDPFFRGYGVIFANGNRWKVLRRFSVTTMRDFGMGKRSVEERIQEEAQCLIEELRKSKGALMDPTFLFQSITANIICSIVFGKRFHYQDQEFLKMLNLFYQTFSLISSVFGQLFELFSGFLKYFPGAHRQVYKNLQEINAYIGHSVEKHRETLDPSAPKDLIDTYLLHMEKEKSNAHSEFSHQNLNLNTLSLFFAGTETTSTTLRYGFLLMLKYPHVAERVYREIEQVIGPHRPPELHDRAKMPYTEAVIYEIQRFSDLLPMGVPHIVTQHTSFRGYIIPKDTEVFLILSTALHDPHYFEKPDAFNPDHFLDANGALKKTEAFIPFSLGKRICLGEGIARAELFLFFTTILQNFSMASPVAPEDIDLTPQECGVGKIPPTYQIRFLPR
Put plainly: Incubation with expressed CYP2B6. It counts as in vitro ADME. The note with it: for Vmax: expressed CYP2B6 13 pmol, 37°C, 15 min; for depletion of substrate from the incubation mixture: data not shown.

Data set [6] deals with expressed CYP3A5 (Homo sapiens, UniProt P20815). Put plainly: Incubation with expressed CYP3A5. It counts as in vitro ADME. The following applies: expressed CYP3A5 13 pmol, 37°C, 15 min.
For data set [7], the target named is expressed CYP2C19 (Homo sapiens, UniProt P33261). Briefly: Incubation with expressed CYP2C19. It counts as in vitro ADME. The following applies: data not shown.
Setting [8] is: formation of metabolite from (R)-norKet.
Setting [9] is: formation of metabolite from (S)-norKet.

Sequence of expressed CYP3A5 (P20815 whole entry): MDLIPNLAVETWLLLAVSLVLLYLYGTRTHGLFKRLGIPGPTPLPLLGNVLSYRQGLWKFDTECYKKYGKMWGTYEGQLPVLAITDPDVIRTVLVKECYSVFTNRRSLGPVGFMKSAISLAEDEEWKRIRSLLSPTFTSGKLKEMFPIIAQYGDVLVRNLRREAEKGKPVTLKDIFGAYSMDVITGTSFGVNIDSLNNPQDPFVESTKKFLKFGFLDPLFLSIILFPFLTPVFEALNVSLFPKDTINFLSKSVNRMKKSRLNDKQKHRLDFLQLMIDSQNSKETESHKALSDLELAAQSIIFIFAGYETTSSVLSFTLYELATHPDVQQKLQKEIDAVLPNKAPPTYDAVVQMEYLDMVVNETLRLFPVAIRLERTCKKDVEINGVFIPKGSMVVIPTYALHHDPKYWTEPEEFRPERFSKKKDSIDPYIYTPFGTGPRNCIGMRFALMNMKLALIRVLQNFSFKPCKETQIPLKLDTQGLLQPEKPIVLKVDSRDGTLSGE
Sequence of expressed CYP2C19 (P33261 whole entry): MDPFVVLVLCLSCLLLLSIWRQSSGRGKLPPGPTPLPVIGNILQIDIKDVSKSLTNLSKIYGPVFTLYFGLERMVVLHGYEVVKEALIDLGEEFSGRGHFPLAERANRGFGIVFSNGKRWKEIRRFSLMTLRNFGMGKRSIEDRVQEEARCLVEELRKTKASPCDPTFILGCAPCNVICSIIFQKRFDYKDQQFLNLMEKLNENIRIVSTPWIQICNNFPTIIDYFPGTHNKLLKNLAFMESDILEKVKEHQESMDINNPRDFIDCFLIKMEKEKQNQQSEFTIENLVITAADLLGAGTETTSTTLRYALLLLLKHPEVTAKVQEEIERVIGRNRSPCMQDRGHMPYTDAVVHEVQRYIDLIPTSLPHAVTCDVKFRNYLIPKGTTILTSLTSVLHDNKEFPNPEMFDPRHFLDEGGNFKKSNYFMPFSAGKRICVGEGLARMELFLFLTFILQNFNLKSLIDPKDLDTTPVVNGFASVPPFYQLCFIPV

Regarding `NC1(c2ccccc2Cl)CCCC(O)C1=O` [4a, (2S,6S;2R,6R)-HNK], in data set [1], the plasma concentration is more than 8 ng/mL. In addition, the “metabolite formation by other CYPs” value in data set [2] (substrate 5a, expressed CYPs other than CYP2B6, data not shown) is less than 13 ng/mL. For the same molecule, the Vmax in data set [3] (setting [8]) is listed as 8.18 pmol/min/pmol P450; in data set [3] (setting [9]), 3.9 pmol/min/pmol P450; in data set [5] (setting [8]) it was 0.76 pmol/min/pmol P450; in data set [5] (setting [9]), 0.56 pmol/min/pmol P450; in data set [6] (setting [8]), 0.29 pmol/min/pmol P450; in data set [6] (setting [9]) it was 3.87 pmol/min/pmol P450. The “metabolite found in HLM incubates of (R,S)-Ket” value (from here on “metabolite found … (R,S)-Ket”) in data set [4] was “significant concentrations”. In data set [4], the “metabolite found in HLM incubates of (R,S)-norKet” value (“metabolite found … (R,S)-norKet” below) is recorded as “significant concentrations”. In addition, the “N-demethylated metabolite formed (highest rate)” value in data set [5] (substrate 5a, expressed CYP2B6) was found to be 201.6 ng/mL.
With `NC1(c2ccccc2Cl)CCCC(O)C1=O` [4b, (2S,6R;2R,6S)-HNK], in data set [2] (10 expressed CYPs), the “generation from (S)- or (R)-norKet by any of the expressed CYPs” value is recorded as “not generated”. In data set [4], the “metabolite found … (R,S)-Ket” value is “significant concentrations” and the “metabolite found … (R,S)-norKet” value is “not detected”.
Take `N[C@]1(c2ccccc2Cl)CCCCC1=O` [(S)-norKet]: the “disappearance of substrate, other isoforms (no appreciable effect, cutoff)” value in data set [2] (data not shown) is less than 24%. In addition, the “depletion of substrate from the incubation mixture” value in data set [7] turned out to be 27.3%; in data set [3], 41.0%; in data set [5] (expressed CYP2B6) it was 41.6%.
Regarding `CNC1(c2ccccc2Cl)CCCC(O)C1=O` (single isomer, unassigned) [5a], in data set [4], the “metabolite found … (R,S)-Ket” value is recorded as “significant concentrations”. Besides, the “decrease of substrate concentration in the incubates” value in data set [5] (substrate 5a, incubates containing CYP2B6) was determined as 42.5%.
As to `CNC1(c2ccccc2Cl)CCCC(O)C1=O` (single isomer, unassigned) [5b], the “metabolite found … (R,S)-Ket” value in data set [4] is on record as “significant concentrations”.
With `NC1(c2ccccc2Cl)CCC(O)CC1=O` [4f, (2S,5R;2R,5S)-HNK], the Vmax is on record as 0.44 pmol/min/pmol P450 in data set [3] (setting [8]); 0.33 pmol/min/pmol P450 in data set [3] (setting [9]); 3.98 pmol/min/pmol P450 in data set [5] (setting [8]); 0.30 pmol/min/pmol P450 in data set [5] (setting [9]); 1.69 pmol/min/pmol P450 in data set [6] (setting [8]); 5.71 pmol/min/pmol P450 in data set [6] (setting [9]). Besides, the “metabolite found … (R,S)-Ket” value in data set [4] is listed as “significant concentrations”. In addition, in data set [4], the “metabolite found … (R,S)-norKet” value is “significant concentrations”. The “Clint for formation from (R)-norKet relative to (S)-norKet” value in data set [5] (enzyme not given, Table 5, fits CYP2B6) is listed as ~ 10 fold.
Take `NC1(c2ccccc2Cl)CCC(O)CC1=O` [4c, (2S,5S;2R,5R)-HNK]: the Vmax in data set [3] (setting [8]) worked out at 1.25 pmol/min/pmol P450; in data set [3] (setting [9]), 1.48 pmol/min/pmol P450; in data set [5] (setting [8]) it was 16.72 pmol/min/pmol P450; in data set [5] (setting [9]) it was 16.3 pmol/min/pmol P450; in data set [6] (setting [8]), 0.038 pmol/min/pmol P450; in data set [6] (setting [9]), 0.30 pmol/min/pmol P450. Besides, the “metabolite found … (R,S)-Ket” value in data set [4] is “significant concentrations”. Further, the “metabolite found … (R,S)-norKet” value in data set [4] is “significant concentrations”.
Consider `NC1(c2ccccc2Cl)CC(O)CCC1=O` [4d, (2S,4S;2R,4R)-HNK], for which the Vmax in data set [3] (setting [8]) amounted to 1.28 pmol/min/pmol P450; in data set [3] (setting [9]), 4.67 pmol/min/pmol P450; in data set [5] (setting [8]), 0.78 pmol/min/pmol P450; in data set [5] (setting [9]), 3.34 pmol/min/pmol P450; in data set [6] (setting [8]), 0.029 pmol/min/pmol P450; in data set [6] (setting [9]), 0.20 pmol/min/pmol P450. Moreover, in data set [4], the “metabolite found … (R,S)-Ket” value is listed as “trace amounts”. For the same molecule, the “metabolite found … (R,S)-norKet” value in data set [4] is recorded as “trace amounts”.
With `NC1(c2ccccc2Cl)CCCCC1=O` (racemic) [(R,S)-norKet, norketamine], in data set [4], the “metabolite found … (R,S)-Ket” value is on record as “significant concentrations”.
On to `NC1(c2ccccc2Cl)CC(O)CCC1=O` [4e, (2S,4R;2R,4S)-HNK], for which, in data set [4], the “metabolite found … (R,S)-Ket” value is “trace amounts” and the “metabolite found … (R,S)-norKet” value is listed as “trace amounts”. The Vmax in data set [6] (setting [8]) came to 0.087 pmol/min/pmol P450. In addition, the Vmax in data set [6] (setting [9]) was determined as 3.14 pmol/min/pmol P450.
On to `NC1(c2ccccc2Cl)CCC=CC1=O` (stereo not shown) [DHNK, 5,6-dehydronorketamine], for which the plasma concentration in data set [1] was more than 8 ng/mL. Moreover, the Vmax in data set [3] (setting [8]) was found to be 0.98 pmol/min/pmol P450; in data set [3] (setting [9]), 0.92 pmol/min/pmol P450; in data set [5] (setting [8]), 13.0 pmol/min/pmol P450; in data set [5] (setting [9]), 7.61 pmol/min/pmol P450; in data set [6] (setting [8]) it was 0.079 pmol/min/pmol P450; in data set [6] (setting [9]), 1.96 pmol/min/pmol P450. Further, the “metabolite found … (R,S)-Ket” value in data set [4] was “significant concentrations”. Moreover, the “metabolite found … (R,S)-norKet” value in data set [4] was “significant concentrations”.
Take `N[C@@]1(c2ccccc2Cl)CCCCC1=O` [(R)-norKet]: in data set [2] (data not shown), the “disappearance of substrate, other isoforms (no appreciable effect, cutoff)” value was less than 24%. The “depletion of substrate from the incubation mixture” value in data set [7] was found to be 35.0%; in data set [3], 34.5%; in data set [5] (expressed CYP2B6), 47.8%.

(Values after article PMC3426663 (Xenobiotica; the fate of foreign compounds in biological …, 2012).)
